# Assay results taken from ChEMBL document CHEMBL4382230, “Structure-activity relationships, biological evaluation and structural studies of novel pyrrolonaphthoxazepines as antitumor agents” (Eur J Med Chem, 2019).
# Active and inactive are the calls of the source. The calls are words filed in the database; no cut-off is given here.
# Experiments:
# GISTT1 = test: Cytotoxicity against human GISTT1 cells assessed as reduction in cell viability at 1 uM after 48 hrs by alamar blue assay; type: functional, cell-based
# Method in brief: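 GIST-T1 seeded at 4000 cells/well, exposed to 1 or 10 μM for 48 h; viability read by AlamarBlue.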
# HL-60 [1] = test: Cell cycle arrest in human HL60 cells assessed as accumulation of cells at G2/M phase at 10 uM after 24 hrs by propidium iodide staining-based flow cytometric analysis; type: functional
# Method in brief: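 HL-60 exposed to 10 μM for 24 h, vehicle 0.1% DMSO. Cells plated at 2×10^5 cells/mL, stained in PBS with 0.1% sodium citrate, 0.1% NP40 and propidium iodide for 30 min at room temperature in the dark. DNA content by flow cytometry; G2/M fraction reported.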
# [2] = Apparent solubility of compound in sodium phosphate buffer at 15 uM after 20 mins; type: physicochemical
# A2780 = test: Cytotoxicity against human A2780 cells after 48 hrs by MTT assay; type: functional, cell-based; settings: A2780, 48 h
# Method in brief: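 Cells seeded at 12,000 to 17,000 per well depending on line, incubated overnight, then given serial dilutions of ligand for 48 h. MTT at 2.5 mg/mL added for 4 h at 37 °C, formazan solubilized overnight (10% SDS, 45% dimethylformamide, pH 5.5), absorbance read at 595/690 nm. IC50 from log-dose response curves; mean ± SE of three independent assays.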
# [3] = Ratio of IC50 for human A2780AD cells to IC50 for human A2780 cells; type: functional
# Method in brief: (§1)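 Relative resistance: IC50 in the P-gp overexpressing resistant line divided by IC50 in the parental line. Both IC50s came from the 48 h MTT assay (serial dilutions, absorbance at 595/690 nm, log-dose response curves, three independent assays).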
# [4] = Ratio of IC50 for mouse NIH/3T3 cells harboring MDR G185 to IC50 for mouse NIH/3T3 cells; method in brief: as §1
# B16-F10 = test: Cytotoxicity against mouse B16F10 cells assessed as reduction in cell survival at 0.1 to 10 uM after 18 hrs by MTT assay; type: functional, cell-based
# Method in brief: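 Seeded at 2,500 cells/well in medium with 10% serum. After adhesion, exposed to 0.1, 1 and 10 μM in medium with 5% serum for 18 h. Medium then replaced with fresh medium containing 1.2 mM MTT for 4 h; formazan dissolved in DMSO, absorbance at 540 nm. Results given as % of basal response.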
# HCC827 [5] = test: Cytotoxicity against human HCC827 cells assessed as reduction in cell survival at 0.1 to 10 uM after 50 to 60 hrs by MTT assay; type: functional, cell-based
# PC-9 = test: Induction of apoptosis in human PC9 cells assessed as reduction in cyclin D1 expression at 10 uM after 18 hrs by Western blot analysis; type: functional, cell-based
# Method in brief: (§2)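 PC9 and HCC827 maintained in DMEM with 10% FBS, then exposed to 10 μM compound for 18 h in 5% serum. Caspase 3 activation and cell cycle proteins examined by western blot.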
# HCC827 [6] = test: Induction of apoptosis in human HCC827 cells assessed as increase in p21 expression at 10 uM after 18 hrs by Western blot analysis; type: functional, cell-based; method in brief: as §2
# NB-4 [7] = test: Cell cycle arrest in human NB4 cells assessed as accumulation of cells at G1 phase after 24 hrs by propidium iodide staining-based flow cytometric analysis; type: functional
# Method in brief: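 NB4 cultured at 37 °C, 5% CO2 in RPMI-1640 with 10% heat-inactivated FBS. Treated at 50 and 100 nM, 1 and 10 μM for 24 h. Cells fixed/permeabilized in 70% ethanol overnight at 4 °C, then given RNase and 20 μg/ml PI for 30 min. Doublets excluded, 20,000 events per sample; cell-cycle phase distribution analysed.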
# NB-4 [8] = test: Induction of differentiation in human NB4 cells at 500 nM after 24 hrs in presence of ATRA by CD11c staining-based flow cytometric analysis; type: functional, cell-based
# Method in brief: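 NB4 exposed to 0.5 μM compound together with 1 μM ATRA for 24 h. Cells stained with PE-conjugated CD11c (mouse IgG1-PE control) for 1 h at 4 °C in the dark, washed, resuspended in PBS with propidium iodide (0.25 μg/mL), then analysed by flow cytometry. Biological triplicates, mean ± S.E.M.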
# NCI-H929 = test: Cytotoxicity against human NCI-H929 cells after 48 hrs by MTT assay; type: functional, cell-based; settings: NCI-H929, 48 h
# Method in brief: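 Cells (NCI-H929 in RPMI-1640 GlutaMAX; SCC4 in DMEM GlutaMAX; 10% FBS, 37 °C, 5% CO2) treated with increasing concentrations for 48 h. IC50 is the mean of three independent experiments.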
# Ca9-22 = test: Cytotoxicity against human Ca9-22 cells after 24 hrs by MTT assay; type: functional, cell-based; settings: Ca9-22, 24 h
# HL-60 [9] = test: Induction of autophagy in human HL60 cells assessed as increase in LC3B-2 levels at 10 uM after 105 mins in presence of lysosomal inhibitor chloroquine by immunoblot analysis; type: functional, cell-based
# Method in brief: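 HL-60 in serum-supplemented RPMI 1640, or starved in Earle's Balanced Salts for 15 min beforehand, then treated with 10 μM compound with or without 40 μM chloroquine for 1 h 45 min or 16 h. LC3B-II measured by immunoblot, densitometry normalized to actin, three independent experiments, Student's T-test.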
# [10] = Chemical stability of compound in pH 3 aqueous solution assessed as compound remaining after 24 hrs by HPLC analysis; type: physicochemical; settings: read-out: Stability
# [11] = Chemical stability of compound in pH 7.4 aqueous solution assessed as compound remaining after 24 hrs by HPLC analysis; type: physicochemical; settings: read-out: Stability
compound,measurement,setting,value
CC(=O)OC1=C(c2cccc3ncccc23)Oc2cc3ccccc3cc2-n2cccc21,Activity,GISTT1,Active
same,Activity,HL-60 [1],Active
same,"solubility at 20 min, 15 µM",[2],0.17 µM
same,IC50,A2780,80 nM
same,Ratio IC50,[3],1.15
same,Ratio IC50,[4],2
same,Activity,B16-F10,Active
same,Activity,HCC827 [5],inactive
same,Activity,PC-9,Active
same,Activity,HCC827 [6],Active
same,Activity,NB-4 [7],Dose-dependent effect
same,Activity,NB-4 [8],Active
same,IC50,NCI-H929,363 nM
same,IC50,Ca9-22,31600 nM
same,Activity,HL-60 [9],Active
same,remaining at 24 h,[10],65%
same,remaining at 24 h,[11],95.6%
